Measured values taken from publication PMC10439066 (Drugs in R&D, 2023).

Tests used:
recombinant human AKR1C1 = molecular target: T1, recombinant human AKR1C1 (Homo sapiens, UniProt Q04828); experiment: Related enzyme screen; assay type: biochemical; conditions: preclinical screen
T1 sequence (Q04828 1-323): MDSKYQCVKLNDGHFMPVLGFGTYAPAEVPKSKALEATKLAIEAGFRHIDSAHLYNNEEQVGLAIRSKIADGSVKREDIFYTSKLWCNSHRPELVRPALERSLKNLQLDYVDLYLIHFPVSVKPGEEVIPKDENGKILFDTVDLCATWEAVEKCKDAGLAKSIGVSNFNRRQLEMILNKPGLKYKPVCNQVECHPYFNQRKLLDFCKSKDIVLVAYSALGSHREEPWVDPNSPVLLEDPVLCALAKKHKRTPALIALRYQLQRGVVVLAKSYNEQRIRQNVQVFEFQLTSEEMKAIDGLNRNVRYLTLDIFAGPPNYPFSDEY

recombinant human AKR1C4 = molecular target: T2, recombinant human AKR1C4 (Homo sapiens, UniProt P17516); experiment: Related enzyme screen; assay type: biochemical; conditions: preclinical screen
T2 sequence (P17516 1-323): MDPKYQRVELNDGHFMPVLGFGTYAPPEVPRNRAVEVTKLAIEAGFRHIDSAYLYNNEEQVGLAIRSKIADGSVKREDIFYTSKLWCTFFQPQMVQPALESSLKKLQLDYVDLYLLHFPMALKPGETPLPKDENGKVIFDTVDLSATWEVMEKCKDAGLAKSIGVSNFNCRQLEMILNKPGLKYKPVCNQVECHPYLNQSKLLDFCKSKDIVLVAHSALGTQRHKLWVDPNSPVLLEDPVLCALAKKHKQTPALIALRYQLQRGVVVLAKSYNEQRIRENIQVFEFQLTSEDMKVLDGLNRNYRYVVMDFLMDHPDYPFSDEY

female monkeys = experiment: Repeat-dose in vivo toxicity study, monkey; set-up: species or system cynomolgus macaque monkeys (Macaca fascicularis); conditions: cynomolgus monkey
[1] = tested on: adult premenopausal women with endometriosis-related pain symptoms; experiment: AKRENDO1 phase IIa trial, adverse events; assay type: in vivo, human
How it was run: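 Randomized, placebo-controlled phase IIa trial in women ≥18 years with surgically or imaging-confirmed endometriosis who met defined pain criteria. Oral dosing: 3 mg OD, 10 mg OD, 30 mg OD, 30 mg BID, 60 mg BID, or placebo for 12 weeks. Visits at days 10, 28, 56 and 84 (±4 d), plus follow-up 2 weeks after end of treatment. Incidence of AEs, SAEs and TEAEs recorded.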

serum androsterone = experiment: AKRENDO1 pharmacodynamics; assay type: in vivo, human; conditions: completers
endometriotic lesions = conditions: cited from earlier work

## CN(CCC(=O)O)C(=O)c1ccc2c(c1)CC[C@@H]1[C@@H]2CC[C@]2(C)C(c3cncc(F)c3)=CC[C@@H]12 [BAY1128688]
Recombinant human AKR1C1
  activity against related enzyme: no relevant activity
Recombinant human AKR1C4
  activity against related enzyme: no relevant activity
Female monkeys
  Increase in liver transaminases in animal toxicology study: Not observed in cynomolgus monkey animal toxicology study with BAY1128688
  Isolated increase in serum bilirubin in animal toxicology study: Observed in cynomolgus monkey animal toxicology study with BAY1128688
[1]; 3 mg OD n = 11
  Any AE: 8 (72.7) Number (%)
  Any SAE: 1 (9.1) Number (%)
  Any TEAE: 5 (45.5) Number (%)
  Any TESAE: 1 (9.1) Number (%)
  Discontinuation due to TEAE: 0 Number (%)
  Discontinuation due to TESAE: 0 Number (%)
  Procedure-related TEAE: 0 Number (%)
  SAE related to procedure: 0 Number (%)
  Study-drug-related SAE: 0 Number (%)
  Study-drug-related TEAE: 4 (36.4) Number (%)
[1]; 10 mg OD
  participants with TEAEs: 32.3%
  participants with study-drug-related TEAEs: 9.7%
[1]; 10 mg OD n = 31
  Any AE: 16 (51.6) Number (%)
  Any SAE: 0 Number (%)
  Any TEAE: 10 (32.3) Number (%)
  Any TESAE: 0 Number (%)
  Discontinuation due to TEAE: 1 (3.2) Number (%)
  Discontinuation due to TESAE: 0 Number (%)
  Procedure-related TEAE: 0 Number (%)
  SAE related to procedure: 0 Number (%)
  Study-drug-related SAE: 0 Number (%)
  Study-drug-related TEAE: 3 (9.7) Number (%)
[1]; 30 mg BID n = 11
  Any AE: 7 (63.6) Number (%)
  Any SAE: 0 Number (%)
  Any TEAE: 6 (54.5) Number (%)
  Any TESAE: 0 Number (%)
  Discontinuation due to TEAE: 2 (18.2) Number (%)
  Discontinuation due to TESAE: 0 Number (%)
  Procedure-related TEAE: 0 Number (%)
  SAE related to procedure: 0 Number (%)
  Study-drug-related SAE: 0 Number (%)
  Study-drug-related TEAE: 2 (18.2) Number (%)
[1]; 30 mg OD
  participants with TEAEs: 90.0%
[1]; 30 mg OD n = 10
  Any AE: 9 (90.0) Number (%)
  Any SAE: 2 (20.0) Number (%)
  Any TEAE: 9 (90.0) Number (%)
  Any TESAE: 2 (20.0) Number (%)
  Discontinuation due to TEAE: 0 Number (%)
  Discontinuation due to TESAE: 0 Number (%)
  Procedure-related TEAE: 0 Number (%)
  SAE related to procedure: 0 Number (%)
  Study-drug-related SAE: 1 (10.0) Number (%)
  Study-drug-related TEAE: 4 (40.0) Number (%)
[1]; 60 mg BID
  participants with study-drug-related TEAEs: 51.9%
[1]; 60 mg BID n = 27
  Any AE: 23 (85.2) Number (%)
  Any SAE: 1 (3.7) Number (%)
  Any TEAE: 21 (77.8) Number (%)
  Any TESAE: 1 (3.7) Number (%)
  Discontinuation due to TEAE: 3 (11.1) Number (%)
  Discontinuation due to TESAE: 0 Number (%)
  Procedure-related TEAE: 2 (7.4) Number (%)
  SAE related to procedure: 0 Number (%)
  Study-drug-related SAE: 1 (3.7) Number (%)
  Study-drug-related TEAE: 14 (51.9) Number (%)
Serum androsterone
  cyclicity of sex hormones: No changes
Serum androsterone; from visit 4 onwards, 12 weeks
  serum concentrations of androsterone: increased dose-dependently
Endometriotic lesions
  effect on endometriotic lesions compared with vehicle group: reduced endometriotic lesions
  ovarian cyclicity after treatment: remained unchanged
